Test system: Primary human hepatocytes, TRAIL cytotoxicity, ATPlite, 24 h
Assay: hepatocyte cytotoxicity of TRAIL potentiators – cell-based, primary human hepatocytes, ATPlite luminescence, 24 h, cytotoxicity control for TRAIL sensitizer project, confirmation (AID 1746)
Conditions: for cytotoxicity with TRAIL: at 5 µM (top of the series); for cytotoxicity: stronger effect = higher value
In short: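 Material – primary human hepatocytes · Probe or stimulus – TRAIL, 1000 ng/mL final · Doses – compound 1.25–5 µM final · Incubation – 4 h compound pretreatment, then 24 h TRAIL exposure, 37 °C · Detection – ATPlite luminescence · Measure – percent cytotoxicity, sodium azide background signal subtracted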

[1] = compound alone without TRAIL, at 5 µM
[2] = measured here: TRAIL alone reference, dose or concentration not given here

Work on CSc1nc(-c2ccc(C)cc2)nc(C(Cl)Cl)n1 yielded a cytotoxicity with TRAIL of 67%, a cytotoxicity [1] of 9% and a cytotoxicity [2] of 0%.

In the case of CCSc1nc(-c2ccccc2)nc(C(Cl)Cl)n1, the cytotoxicity with TRAIL is reported as 73%, the cytotoxicity [1] is reported as 47% and the cytotoxicity [2] is reported as 0%.

CSc1nc(-c2ccccc2)nc(C(Cl)Cl)n1 was tested, and the cytotoxicity with TRAIL was 68%, the cytotoxicity [1] was 22% and the cytotoxicity [2] was 0%.

Source: PubChem BioAssay AID1746 (Sanford-Burnham Center for Chemical Genomics, 2009)
